Compound activity as filed in PubChem.
In the library only some 1.5% were active in any assay of this set; here they are far more common.
APJ antagonist = antagonists of human APJ apelin receptor | 330,000 tested, 0.32% active | CHO-K1 APJ beta-arrestin complementation, luminescence | inhibition, % at 20 µM | P35414 | AID 2521;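 active = inhibition above about 40% at 20 µM, limit read from the data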;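 note: cells challenged with 10 nM apelin-13 agonist together with compound; plate controls were apelin-13 plus DMSO wells for no effect and DMSO wells lacking apelin-13 for full effect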
Target sequence (P35414 whole entry, looked up): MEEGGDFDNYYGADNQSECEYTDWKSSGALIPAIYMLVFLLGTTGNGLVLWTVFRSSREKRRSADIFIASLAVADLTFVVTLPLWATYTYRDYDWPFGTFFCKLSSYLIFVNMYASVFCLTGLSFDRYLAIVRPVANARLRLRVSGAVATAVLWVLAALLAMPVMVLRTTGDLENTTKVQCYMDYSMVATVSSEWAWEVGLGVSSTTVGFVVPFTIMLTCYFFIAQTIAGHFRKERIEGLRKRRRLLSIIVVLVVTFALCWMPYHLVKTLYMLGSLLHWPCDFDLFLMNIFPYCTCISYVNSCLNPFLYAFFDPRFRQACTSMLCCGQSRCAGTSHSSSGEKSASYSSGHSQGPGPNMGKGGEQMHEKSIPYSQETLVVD
EBI2 block = blocks human EBI2 receptor beta-arrestin signaling | EBI2 beta-arrestin recruitment, luminescence, 7a,25-OHC stimulated | P32249 | inhibition, % at 5 µM | 360,000 tested, 0.81% active | AID 651636; in the data active = inhibition above about 38%;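 note: enzyme fragment complementation signal reports receptor beta-arrestin coupling in cells; 0% = agonist plus DMSO wells and 100% = wells without agonist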
APJ ag = agonists of human APJ apelin receptor; 330,000 tested, 0.11% active; activation, % at 20 µM; CHO-K1 APJ PathHunter beta-arrestin, luminescence; 0% DMSO wells, 100% apelin;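 active = activation more than six SD over the plate average, tested at 20 µM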;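 note: 0% = DMSO alone and 100% = apelin-13 at 10 nM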
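Assay system: CHO-K1 APJ beta-arrestin complementation cell line / Compound: single test compound dose, 20 µM final, 1% DMSO / Times: overnight seeding, 90 min compound at 25 °C, 1 h detection / Technique: beta-gal luminescence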
CCR6 antagonist = antagonists of human CCR6 receptor; CHO-K1 CCR6 PathHunter beta-arrestin, luminescence, CCL20-stimulated; P51684; AID 493098; inhibition, % at 20 µM; 340,000 tested, 0.49% active;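 active = compounds whose inhibition of the agonist-driven luminescence signal at 20 µM reaches about 50%, limit read from the data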;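 note: cells stimulated with CCL20 at 14 nM final; plate controls were DMSO with CCL20 for no effect and DMSO without agonist for full effect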
CXCR6 block = CXCR6 (human) receptor inhibition; CHO-K1 PathHunter CXCR6 beta-arrestin, luminescence; inhibition, % at 20 µM; 360,000 tested, 0.36% active; in the data active = inhibition above about 34%, passing the limit was not always enough;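 note: antagonist mode with CXCL16 agonist at 10 nM final; 0% = 10 nM CXCL16 with DMSO and 100% = unstimulated wells without agonist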
APJ antag conf = APJ receptor antagonism confirmation | shares compounds with APJ antagonist | APJ beta-arrestin recruitment, luminescence, antagonist mode | inhibition, % at 20 µM | 950 tested, 66% active | AID 2766; in the data active = inhibition above about 50%
CXCR6 confirm = CXCR6 antagonism confirmation, single concentration; 700 tested, 65% active; CHO-K1 CXCR6 PathHunter beta-arrestin, luminescence; shares compounds with CXCR6 block; inhibition, % at 20 µM; AID 602409;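 active = mean inhibition over four retests above 40%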;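 note: receptor stimulated with 10 nM CXCL16 agonist; beta-galactosidase fragment complementation upon beta-arrestin recruitment to receptor; plate controls were CXCL16 plus DMSO for no effect and DMSO without CXCL16 for full effect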
* hit, by the source's call; . = no result shown.

SMILES	APJ antagonist	EBI2 block	APJ ag	CCR6 antagonist	CXCR6 block	APJ antag conf	CXCR6 confirm
C=CCOc1ccc(C2C(C(=O)c3ccco3)=C(O)C(=O)N2CCCN(CC)CC)cc1 (configuration not stated)	12	-9	10	-11	-6	.	.
CC(C)(C)OC(=O)CC[C@@H](C(=O)NCCCCCCCCCCC(=O)N1CCN(C(=O)OC(C)(C)C)CC1)n1cc(CCCCCNC(=O)OC(C)(C)C)nn1	-3	-4	0	24	21	.	.
Cc1cccc(Cc2cnc(N3C(=N)SC(c4ccccc4)C3=O)s2)c1 (configuration not stated)	-4	-6	0	40	15	.	.
COc1ccc(-c2nc3c(C)cc(Br)cn3c2Cc2ccc(C)cc2)cc1OC	.	8	.	.	1	.	.
COc1ccc(CC(=O)OCC(=O)c2ccc(S(=O)(=O)N3CCCCC3)cc2)cc1	71*	7	-11	65*	48*	70*	24
CC(C)c1ccc(O)c(NC(=S)NC(=O)c2cccnc2)c1	59*	22	-10	69*	60*	84*	67*
CCOC(=O)C1=CCN(S(=O)(=O)c2ccccc2Cl)C1c1ccccc1 (configuration not stated)	.	-12	.	.	-2	.	.
CC1(C(=O)NS(=O)(=O)c2cccc(F)c2)CCN1C(=O)CCC1CCCC1 (configuration not stated)	.	-6	.	.	-4	.	.
CC1(C(=O)N2Cc3ccccc3C2)CCN1C(=O)Cc1ccccc1 (configuration not stated)	.	1	.	.	2	.	.
CSCCNC(=O)C1(C)CCN1C(=O)c1ccc(C(C)(C)C)cc1 (configuration not stated)	.	0	.	.	6	.	.
CN(C)c1ccc(N=Nc2nc3ccccc3n2C)cc1	48*	28	-10	75*	54*	108*	.
O=C(CSc1ncccn1)NC1CCCC1	.	-11	.	.	3	.	.
O=C(NNc1ccc([N+](=O)[O-])cc1[N+](=O)[O-])c1ccco1	51*	8	-16	58*	44*	79*	48*
CN(c1ccccc1)S(=O)(=O)c1ccc(NC(=O)c2nc(S(C)(=O)=O)ncc2Cl)cc1	61*	41	-6	97*	94*	111*	85*
CCN1/C(=C2/SC(=S)NC2=O)Sc2ccccc21	10	0	-6	4	2	.	.
CC(C)(C)OC(=O)Nc1ccccc1-n1nnnc1C(C(=O)c1ccccc1)N1CCN(c2ccccn2)CC1 (configuration not stated)	.	1	.	.	.	.	.
O=c1[nH]nc(CNc2ccc(C(F)(F)F)cc2)c2ccccc12	19	21	3	12	-8	.	.
CC(C)[C@H](NC(=O)c1ccccc1)C(=O)OCC(=O)c1ccc(S(=O)(=O)N2CCCCC2)cc1	47*	19	-25	54*	44*	21	32
C=CCn1c(SCC(=O)Nc2ccc(-c3nc4ccc(C)cc4s3)cc2)nnc1-c1ccccc1	.	-79	.	-22	1	.	.
CCOc1cc(/C=C2\CCC/C(=C\c3cc(Cl)c(O)c(OCC)c3)C2=O)cc(Cl)c1O	58*	40	-8	51*	60*	111*	.
O=C(NCCOc1ccccc1F)c1cc([N+](=O)[O-])ccc1N1CCOCC1	16	24	-4	3	-8	.	.
CSCCC(c1nc2ccccc2[nH]1)n1c(=O)c(-c2ccco2)nc2ccccc21 (configuration not stated)	.	1	.	.	.	.	.
Cc1c2ccccc2nc2ccccc12	14	-3	-5	3	-27	.	.
CCOC(=O)/C=C/S(=O)(=O)c1ccc(NC(C)=O)cc1	44*	-7	0	48	34	83*	.
Cc1nn(-c2nc3ccccc3[nH]2)c(N)c1-c1ccc(Cl)cc1	46*	27	-6	43	34	0	.
SMILES	APJ antagonist	EBI2 block	APJ ag	CCR6 antagonist	CXCR6 block	APJ antag conf	CXCR6 confirm
CCOc1cc(/C=C2\NC(=O)NC2=O)cc([N+](=O)[O-])c1O	43*	8	-4	36	22	35	.
O=C(CN1C2CCCC1CC(NC(=O)c1ccco1)C2)Nc1ccccc1 (configuration not stated)	20	-11	-3	-2	1	.	.
CC(=O)Nc1cccc(C(=O)OCC(=O)c2ccc(S(=O)(=O)N3CCCCC3)cc2)c1	49*	-8	-18	54*	42*	71*	14
O=C(NCc1ccc(Cl)cc1)c1cccc(S(=O)(=O)N2CCCC2)c1	1	-6	-4	16	-3	.	.
CC(=O)NS(=O)(=O)c1ccc(Nc2ccc([N+](=O)[O-])c3nonc23)cc1	45*	14	-8	55*	51*	101*	47*
S=C(N/N=C/c1ccccc1)N1CCOCC1	48*	-14	-9	68*	41*	72*	75*
COc1cc(/C=C/c2ccc3cccc(O)c3n2)cc(OC)c1OC	49*	62*	-11	77*	72*	58*	85*
CCOc1ccc(Nc2ccc([N+](=O)[O-])c3nonc23)cc1	52*	15	-10	56*	59*	89*	43*
CCS(=O)(=O)c1ncc(Cl)c(C(=O)Nc2ccc(S(=O)(=O)N3CCC(C)CC3)cc2)n1	71*	49*	-7	92*	83*	98*	93*
COC(=O)C1=C(C)N(Cc2ccccc2)C(=NCC(C)C)N[C@H]1c1cccc(F)c1	48*	9	-4	8	2	84*	.
COc1ccc(NC(=O)/C(Cl)=C(/Cl)S(=O)Cc2ccccc2)cn1 (configuration not stated)	86*	79*	-10	90*	81*	100*	88*
COc1cc(C2C(C#N)=C(N)Oc3n[nH]c(-c4cccnc4)c32)cc(Br)c1O (configuration not stated)	56*	11	-8	65*	46*	75*	52*
C[C@H]1CN([C@@H](C)CO)C(=O)CCCn2nncc2CO[C@H]1CN(C)S(=O)(=O)c1cccs1	.	-11	.	.	1	.	.
O=S(=O)(c1ccccc1)N1CCN(S(=O)(=O)c2ccc(F)cc2)CC1	0	-2	-5	8	-8	.	.
CCOC(=O)[C@H]1[C@H]2COc3cc(OC)ccc3[C@@H]2N2C(=O)[C@@H](CO)NC(=O)[C@@]12C	51*	.	-9	.	.	88*	.
COc1cc(/C=C/c2ccc3cccc(O)c3n2)cc(Br)c1OC	21	10	-6	34	23	.	.
O=C1C=C(O)CC(c2ccc(Cl)cc2)C1 (configuration not stated)	9	-13	-1	-5	2	.	.
COc1ccc(CNC(=O)/C=C/c2ccc(OCCCF)cc2)cc1OC	-4	-2	3	6	6	.	.
COC(=O)c1cccc(NC(=O)CCN2C(=O)NC(C)(C)C2=O)c1	.	-10	.	.	-4	.	.
